Laboratory results reported in paper PMC8526772 (The Journal of Biological Chemistry, 2021).
Substitutions are numbered along the chain they refer to.

Tests used:
Experiment in all cases: fluorescence-binding assay
JHAMT1 = target: T1, JHAMT1 (Bombyx mori, UniProt Q767F1)
T1 sequence (Q767F1 1-278): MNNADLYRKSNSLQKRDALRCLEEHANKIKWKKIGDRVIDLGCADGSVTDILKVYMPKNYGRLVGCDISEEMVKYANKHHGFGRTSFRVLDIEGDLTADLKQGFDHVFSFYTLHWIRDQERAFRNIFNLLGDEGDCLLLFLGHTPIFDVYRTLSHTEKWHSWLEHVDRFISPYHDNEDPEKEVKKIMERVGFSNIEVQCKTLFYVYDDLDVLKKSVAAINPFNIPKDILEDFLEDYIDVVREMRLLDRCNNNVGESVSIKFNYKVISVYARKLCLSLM
How it was run: (§1)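 Intrinsic tryptophan fluorescence quenching used 2 μM recombinant B. mori JHAMT (wild type or point mutant) in 20 mM Tris-HCl pH 8.0, 200 mM NaCl, equilibrated 2 min at 25 °C. Ligand was titrated at final 0–1.5 mM SAM (cofactor binding) or 0–0.1 mM FA (substrate binding). Excitation was 280 nm with emission recorded 300–450 nm. Kd was fitted from quenching data as mean ± s.d. of n = 3.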

JHAMT2 = target: T2, JHAMT2 (Bombyx mori, UniProt A0A8M0FGR8)
T2 sequence (A0A8M0FGR8 1-267): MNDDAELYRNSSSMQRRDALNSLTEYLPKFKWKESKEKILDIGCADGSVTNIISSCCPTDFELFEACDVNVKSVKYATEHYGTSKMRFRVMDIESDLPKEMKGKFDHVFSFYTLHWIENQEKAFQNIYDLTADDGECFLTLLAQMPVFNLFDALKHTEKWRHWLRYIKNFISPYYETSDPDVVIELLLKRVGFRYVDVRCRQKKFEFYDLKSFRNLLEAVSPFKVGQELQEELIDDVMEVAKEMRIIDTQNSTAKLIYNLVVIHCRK
How it was run: as §1

JHAMT1-D^91A = target: T3, JHAMT1-D^91A (Bombyx mori, UniProt Q767F1, D91A)
T3 sequence (Q767F1 1-278 D91A): T1 sequence (Q767F1 1-278) with D91A
How it was run: as §1

JHAMT2-D^92A = target: T4, JHAMT2-D^92A (Bombyx mori, UniProt A0A8M0FGR8, D92A)
T4 sequence (A0A8M0FGR8 1-267 D92A): T2 sequence (A0A8M0FGR8 1-267) with D92A
How it was run: as §1

JHAMT2-T^113A = target: T5, JHAMT2-T^113A (Bombyx mori, UniProt A0A8M0FGR8, T113A)
T5 sequence (A0A8M0FGR8 1-267 T113A): T2 sequence (A0A8M0FGR8 1-267) with T113A
How it was run: as §1

JHAMT1-T^112A = target: T6, JHAMT1-T^112A (Bombyx mori, UniProt Q767F1, T112A)
T6 sequence (Q767F1 1-278 T112A): T1 sequence (Q767F1 1-278) with T112A
How it was run: as §1

Compound: C[S+](CC[C@H](N)C(=O)[O-])C[C@H]1O[C@@H](n2cnc3c(N)ncnc32)[C@H](O)[C@@H]1O (stereo partly drawn) [SAM, S-adenosyl-L-methionine]
- Kd (JHAMT1): 38.7 ± 3.42 µM
- Kd (JHAMT2): 42.6 ± 5.83 µM
- Kd (JHAMT1-D^91A): 229 ± 18.1 µM
- Kd (JHAMT2-D^92A): 261 ± 18.1 µM
- Kd (JHAMT2-T^113A): 144 ± 9.91 µM
- Kd (JHAMT1-T^112A): 191 ± 12.7 µM
